Most compounds without a hit are left out; they make up all but 1.6% or so of the library.
PLCg1 inh – inhibitors of human phospholipase C gamma1; purified PLC-gamma1, fluorogenic substrate, fluorescence; inhibition, % at 12.2 µM; AID 720700; P19174; 370,000 tested, 0.84% active; in the data active = inhibition above about 9.5%
sPLA2-III inh – Inhibits HGIII-sPLA2 liposome hydrolysis, primary screen; Q9NZ20; QFRET BODIPY PC-A2 liposome hydrolysis, fluorescence; inhibition, % at 12.2 µM; 370,000 tested, 0.56% active; AID 743126;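 active = inhibition above mean plus 3 SD of compounds lying within the high and low control bounds, cut at about 19% in these data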
procasp3 activ – activators of human procaspase-3; 330,000 tested, 0.11% active; P42574; recombinant procaspase-3 D3A, Ac-DEVD-pNA absorbance 405 nm; activation, % at 8.5 µM; AID 463141;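 active = activation above the mean of all tested compounds plus 3 SD, cut at about 21% in these data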
Target sequence (P42574 whole entry D9A/D28A/D175A): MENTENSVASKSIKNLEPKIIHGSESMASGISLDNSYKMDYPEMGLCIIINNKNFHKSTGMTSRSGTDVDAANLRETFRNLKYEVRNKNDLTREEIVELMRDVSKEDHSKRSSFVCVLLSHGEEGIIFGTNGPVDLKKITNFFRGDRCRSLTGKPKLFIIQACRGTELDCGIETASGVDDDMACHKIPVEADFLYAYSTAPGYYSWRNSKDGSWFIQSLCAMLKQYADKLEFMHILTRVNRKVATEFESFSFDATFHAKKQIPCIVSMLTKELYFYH
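Assay system – Procaspase-3 D3A mutant · Benchmarks – DMSO low control, extra-enzyme high control · Technique – 405 nm absorbance of p-nitroaniline, reads at 0 and 120 min · Doses – 8.5 µM nominal · Measure – % activation between DMSO and enzyme-spiked controls · Also added – Ac-DEVD-pNA chromogenic peptide substrate · Schedule – 1 h compound preincubation, 2 h substrate hydrolysis at 25 °C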
PLCb3 inh – inhibitors of human phospholipase C beta3. inhibition, % at 12.2 µM. Purified PLC-beta3, fluorogenic substrate, fluorescence. 370,000 tested, 0.18% active. AID 720704; in the data active = inhibition above about 11%
proCasp7 act – counter-screen: procaspase-7 (human) activation; 330,000 tested, 0.093% active; activation, % at 8.5 µM; AID 463210; P55210; recombinant procaspase-7, Ac-DEVD-pNA absorbance 405 nm; D23A/D198A/D206A triple mutant, cannot self-cleave; scale: DMSO 0, 5 µM enzyme 100;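 active = percent activation above the screen-wide mean plus 3 SD, cut at about 25% in these data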
Target sequence (P55210 whole entry D23A/D198A/D206A): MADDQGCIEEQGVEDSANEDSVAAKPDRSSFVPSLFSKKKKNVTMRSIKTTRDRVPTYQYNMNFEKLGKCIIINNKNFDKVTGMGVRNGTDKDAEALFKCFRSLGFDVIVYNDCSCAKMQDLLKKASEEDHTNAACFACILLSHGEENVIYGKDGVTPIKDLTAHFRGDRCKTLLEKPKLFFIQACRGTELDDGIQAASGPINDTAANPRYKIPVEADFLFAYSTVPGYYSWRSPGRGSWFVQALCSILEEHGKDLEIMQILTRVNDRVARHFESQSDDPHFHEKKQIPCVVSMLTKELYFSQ
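Material: Procaspase-7 triple mutant (PC-7 D3A) | Quantity: 2 µM procaspase-7 mutant as dispensed | Reagent: DEVD-pNA substrate | Times: 1 h preincubation, 2 h reaction | Technique: 405 nm absorbance of p-nitroaniline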
sPLA2 confirm – human GIII-sPLA2 inhibition, confirmation; 2,000 tested, 34% active; recombinant hGIII-sPLA2, BODIPY PC-A2 QFRET fluorescence; AID 743280; shares compounds with sPLA2-III inh; inhibition, % at 12.2 µM;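 active = mean inhibition across triplicates above the hit cutoff set in the earlier primary screen, cut at about 19% in these data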
BODIPY interf – counter-screen for HGIII-sPLA2 inhibitors: 535nm fluorescence interference | shares compounds with sPLA2-III inh | BODIPY FL product fluorescence interference, QFRET | inhibition, % at 12.2 µM | 2,000 tested, 8.5% active | AID 743282;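 active = average inhibition above the solvent-only control mean plus 3 SD, cut at about 6% in these data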
BODIPY interf DR – counter-screen for HGIII-sPLA2 inhibitors: 535nm fluorescence interference, dose response; shares compounds with sPLA2-III inh; BODIPY FL product fluorescence interference, cell-free; IC50, µM; 240 tested, under 10 active; AID 743455;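 active = IC50 at or below 10 µM; inactive = IC50 above 10 µM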
Hits are given with their value.

Cc1ccc(NC(=O)c2sc3nc(N4CCOCC4)c4c(c3c2N)CC(C)(C)OC4)cc1 was read as PLCg1 inh inactive, sPLA2-III inh inactive, procasp3 activ inactive, PLCb3 inh inactive and proCasp7 act inactive.
For O=C(CN1C(=O)S/C(=C\c2ccccc2)C1=O)NNC(=O)c1ccccc1O the results were PLCg1 inh inactive, sPLA2-III inh 23, procasp3 activ inactive, PLCb3 inh inactive, proCasp7 act inactive, sPLA2 confirm inactive and BODIPY interf inactive.
Screening O=c1c2ccccc2ncn1Cc1ccccc1 returned PLCg1 inh inactive, sPLA2-III inh inactive, procasp3 activ inactive, PLCb3 inh inactive and proCasp7 act inactive.
NC(c1csc(NC(=O)c2cccc(OC(F)(F)F)c2)n1)c1ccccc1Cl (stereo unspecified) was read as PLCg1 inh inactive, sPLA2-III inh 36.9, PLCb3 inh inactive, sPLA2 confirm 24.7 and BODIPY interf inactive.
For CC(C)c1ccc(C2NC(=S)NC3=C2C(=O)CCC3)cc1 (stereo unspecified) the results were PLCg1 inh inactive, sPLA2-III inh 24.2, procasp3 activ inactive, PLCb3 inh inactive, proCasp7 act inactive, sPLA2 confirm inactive and BODIPY interf inactive.
Screening CC(C)CNC(=O)C1(C)CCCN1C(=O)CCc1cccs1 (stereo unspecified) returned PLCg1 inh inactive, sPLA2-III inh inactive and PLCb3 inh inactive.
For COc1ccc(C2(C)NC(=O)N(CC(=O)Nc3c(C)n(C)n(-c4ccccc4)c3=O)C2=O)cc1 (stereo unspecified) the results were PLCg1 inh inactive, sPLA2-III inh inactive, procasp3 activ inactive, PLCb3 inh inactive and proCasp7 act inactive.
`NC(c1csc(Nc2nncc3ccccc23)n1)C1CCCCC1` (stereo unspecified) gave PLCg1 inh inactive, sPLA2-III inh 20, PLCb3 inh inactive, sPLA2 confirm inactive and BODIPY interf inactive.
Screening Cc1cccc(C2=NN(c3ccccc3)[C@H](CO)[C@H]2c2ccc(Cl)cc2)c1 returned PLCg1 inh inactive, sPLA2-III inh inactive, procasp3 activ inactive, PLCb3 inh inactive and proCasp7 act inactive.
`CC(=O)ON1C(C)(C)CC(OC(=O)c2ccccc2)CC1(C)C` gave PLCg1 inh inactive, sPLA2-III inh inactive, procasp3 activ inactive, PLCb3 inh inactive and proCasp7 act inactive.
`N#Cc1ccc(C(=O)Nc2nc3ccccc3[nH]2)cc1` gave PLCg1 inh inactive, sPLA2-III inh 23, procasp3 activ inactive, PLCb3 inh inactive, proCasp7 act inactive, sPLA2 confirm inactive and BODIPY interf inactive.
For CCC1CCCCN1C(=S)NCc1ccccc1 (stereo unspecified) the results were PLCg1 inh inactive, sPLA2-III inh 24, procasp3 activ inactive, PLCb3 inh inactive, proCasp7 act inactive, sPLA2 confirm inactive and BODIPY interf inactive.
`CCOC(=O)c1ccc(NC(=S)Nc2cccc(C)n2)cc1` gave PLCg1 inh inactive, sPLA2-III inh inactive, procasp3 activ inactive, PLCb3 inh inactive and proCasp7 act inactive.
Screening CCC1CCCCN1CCCNC(=O)C1CCN(c2nnc(-n3cccc3)s2)CC1 (stereo unspecified) returned PLCg1 inh inactive, sPLA2-III inh inactive, procasp3 activ inactive, PLCb3 inh inactive and proCasp7 act inactive.
For O=C(c1ccc(Cl)c(S(=O)(=O)N2CCOCC2)c1)N(Cc1ccco1)Cc1cccs1 the results were PLCg1 inh inactive, sPLA2-III inh inactive and PLCb3 inh inactive.
For COC(=O)C1=C(C)NC2=C(C(=O)CC(C)(C)C2)C1c1cnn(C)c1C (stereo unspecified) the results were PLCg1 inh inactive, sPLA2-III inh 20.9, procasp3 activ inactive, PLCb3 inh inactive, proCasp7 act inactive, sPLA2 confirm inactive and BODIPY interf inactive.
For COC(=O)c1ccc(NCc2cc(O)ccc2O)cc1O the results were PLCg1 inh inactive, sPLA2-III inh inactive and PLCb3 inh inactive.
Screening O=C1c2ccccc2C(=O)c2c1ccc1c(=O)n(-c3ccccc3)[nH]c21 returned PLCg1 inh inactive, sPLA2-III inh 26, procasp3 activ inactive, PLCb3 inh inactive, proCasp7 act inactive, sPLA2 confirm 20 and BODIPY interf inactive.
Screening C/C(Sc1nnc(Cc2ccccc2)o1)=C(\O)c1ccccc1 returned PLCg1 inh inactive, sPLA2-III inh inactive and PLCb3 inh inactive.
FC(F)(F)c1cccc(N2CCN(C3CC4CCC3C4)CC2)c1 (stereo unspecified) was read as PLCg1 inh inactive, sPLA2-III inh 20, procasp3 activ inactive, PLCb3 inh inactive, proCasp7 act inactive, sPLA2 confirm inactive and BODIPY interf inactive.
`CN(C)c1ccc(C(c2ccc(N(C)C)cc2)c2ccc([N+](=O)[O-])cc2)cc1` gave PLCg1 inh inactive, sPLA2-III inh 20, procasp3 activ inactive, PLCb3 inh inactive, proCasp7 act inactive, sPLA2 confirm inactive and BODIPY interf 9.2.
`O=C(N/N=C/c1c(O)ccc2ccccc12)c1cccc(C(F)(F)F)c1` gave PLCg1 inh inactive, sPLA2-III inh 43, procasp3 activ inactive, PLCb3 inh inactive, proCasp7 act inactive, sPLA2 confirm inactive and BODIPY interf inactive.
For O=C(NCCc1ccc(C(F)(F)F)cc1)C1CC(=O)N(Cc2ccccc2)C1 (stereo unspecified) the results were PLCg1 inh inactive, sPLA2-III inh inactive, procasp3 activ inactive, PLCb3 inh inactive and proCasp7 act inactive.
`COc1ccc(Br)cc1CN(C)C(C)C(=O)Nc1cc([N+](=O)[O-])ccc1OC` (stereo unspecified) gave PLCg1 inh inactive, sPLA2-III inh 20, procasp3 activ inactive, PLCb3 inh inactive, proCasp7 act inactive, sPLA2 confirm inactive and BODIPY interf inactive.
`Cc1ccccc1C(=O)N1CCC(C(=O)OCc2nc(N)nc(Nc3ccccc3)n2)CC1` gave PLCg1 inh inactive, sPLA2-III inh inactive, procasp3 activ inactive, PLCb3 inh inactive and proCasp7 act inactive.
Screening COc1ccc(/C=N/NC(=O)c2cc(O)c(O)c(O)c2)cc1Cn1cc([N+](=O)[O-])cn1 returned PLCg1 inh inactive, sPLA2-III inh 21, PLCb3 inh inactive, sPLA2 confirm 27 and BODIPY interf inactive.
`COc1ccc(O)c(/C=N/NC(=S)Nc2cccnc2)c1` gave PLCg1 inh inactive, sPLA2-III inh 20.1, procasp3 activ inactive, PLCb3 inh inactive, proCasp7 act inactive, sPLA2 confirm 27.1 and BODIPY interf inactive.
For Cc1ccc(C)c(OCc2n[nH]c(=S)o2)c1 the results were PLCg1 inh inactive, sPLA2-III inh 24, procasp3 activ inactive, PLCb3 inh inactive, proCasp7 act inactive, sPLA2 confirm inactive and BODIPY interf inactive.

Screening data deposited in PubChem BioAssay by The Scripps Research Institute Molecular Screening Center.
